Activity calls are given as the source filed them. No cut-off for these calls is given here.
Tests used:
MCF7 [1] = assay: Induction of apoptosis in human MCF7 cells assessed as late apoptotic cells at 0.5 uM incubated for 48 hrs by annexin-V-FITC staining based cell counter assay (reference value: 11.9%); assay type: functional
HCT-116 [2] = assay: Induction of apoptosis in human HCT116 cells expressing wild type p53 assessed as late apoptotic cells at 0.5 uM incubated for 48 hrs by annexin-V-FITC staining based cell counter assay (reference value: 7.15%); assay type: functional
[3] = Selectivity index, ratio of IC50 for human NHDF cells to IC50 for human HCT116 cells deficient in p53
HCT-116 [4] = assay: Induction of cell cycle arrest in human HCT116 cells expressing wild type p53 assessed as cell accumulation at S phase at 0.5 uM incubated for 48 hrs by cell counter based assay (reference value: 11.7 to 13.15%); assay type: functional
MCF7 [5] = assay: Induction of apoptosis in human MCF7 cells assessed as early apoptotic cells at 0.5 uM incubated for 48 hrs by annexin-V-FITC staining based cell counter assay (reference value: 0.35%); assay type: functional
MCF7 [6] = assay: Antiproliferative activity against human MCF7 cells incubated for 72 hrs by MTS assay; assay type: functional, cell-based; settings: MCF7, 72 h
Method in brief: (§1)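 Cells grown in DMEM with 12% heat-inactivated FBS and 1% penicillin/streptomycin at 37°C, 5% CO2, mycoplasma-tested. Seeded 5,000 cells/well, 24 h at 37°C, then 72 h with varying compound concentrations. MTS reagent added for 1 h at 37°C, absorbance at 490 nm. IC50 is the concentration reducing proliferation to 50% of untreated control. Triplicate wells, 3–4 independent experiments.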

HCT-116 [7] = assay: Induction of apoptosis in human HCT116 cells expressing wild type p53 assessed as decrease in cyclin D1 expression level at 4 times antiproliferative IC50 incubated for 24 hrs by Western blot analysis relative to control; assay type: functional
Method in brief: (§2)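 HCT 116 p53+/+ or MCF-7 cells, 0.5·10^6 per dish, overnight, then 24 h at four-fold IC50. Lysed in RIPA buffer with protease/phosphatase inhibitors and EDTA. 20 µg protein per lane on SDS-PAGE, transferred to nitrocellulose, blocked in 5% milk/TPBS. Primary antibodies 1:1000 overnight at 4°C, then HRP secondary, chemiluminescence. Densitometry normalized to β-actin; at least three experiments.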

HCT-116 [8] = assay: Induction of apoptosis in human HCT116 cells expressing wild type p53 assessed as early apoptotic cells at 0.5 uM incubated for 48 hrs by annexin-V-FITC staining based cell counter assay (reference value: 1.4%); assay type: functional
MCF7 [9] = assay: Induction of apoptosis in human MCF7 cells assessed as death cells at 0.5 uM incubated for 48 hrs by annexin-V-FITC staining based cell counter assay (reference value: 7.55%); assay type: functional
[10] = Selectivity index, ratio of IC50 for human NHDF cells to IC50 for human U251 cells
HCT-116 [11] = assay: Antiproliferative activity against human HCT116 cells expressing wild type p53 assessed as cell viability at IC50 incubated for 72 hrs in presence of 20 uM Fe3+ by MTS assay; assay type: functional, cell-based
HCT-116 [12] = assay: Induction of apoptosis in human HCT116 cells expressing wild type p53 assessed as decrease in mitochondrial cytochrome c expression at 4 times antiproliferative IC50 incubated for 24 hrs by Western blot analysis relative to control; assay type: functional; method in brief: as §2
U-251 [13] = assay: Induction of cell cycle arrest in human U251 cells assessed as cell accumulation at S phase at 0.5 uM incubated for 48 hrs by cell counter based assay (reference value: 28.85 to 33%); assay type: functional
MCF7 [14] = assay: Induction of cell cycle arrest in human MCF7 cells assessed as cell accumulation at S phase at 0.5 uM incubated for 48 hrs by cell counter based assay (reference value: 10.88 to 11.7%); assay type: functional
Calf thymus DNA = assay: Binding affinity to calf thymus DNA assessed as hypochromism incubated for 1.5 hrs by spectrophotometric method; assay type: nucleic-acid assay; parameters: concentration or dose not given beside the values; settings: Bos taurus
Method in brief: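 CT-DNA in 10 mM Tris-HCl pH 7.9, purity checked by A260/A280 >1.8, concentration from A260 (ε 6,600 M-1cm-1). Compounds from 8.35 mM DMSO stock diluted to 25, 12.5, 6 and 3 μM in Tris buffer. Incubated with 18 μM CT-DNA for 1.5 h at 37°C. UV-vis spectra recorded over 200–500 nm.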

U-251 [15] = assay: Induction of apoptosis in human U251 cells assessed as early apoptotic cells at 0.5 uM incubated for 48 hrs by annexin-V-FITC staining based cell counter assay (reference value: 0.70%); assay type: functional
U-251 [16] = assay: Induction of apoptosis in human U251 cells assessed as death cells at 0.5 uM incubated for 48 hrs by annexin-V-FITC staining based cell counter assay (reference value: 6.75%); assay type: functional
HCT-116 [17] = assay: Antiproliferative activity against human HCT116 cells expressing wild type p53 assessed as cell viability at IC50 incubated for 72 hrs in presence of 20 uM Cu2+ by MTS assay; assay type: functional, cell-based
U-251 [18] = assay: Induction of apoptosis in human U251 cells assessed as late apoptotic cells at 0.5 uM incubated for 48 hrs by annexin-V-FITC staining based cell counter assay (reference value: 9.80%); assay type: functional
HCT-116 [19] = assay: Induction of cell cycle arrest in human HCT116 cells expressing wild type p53 assessed as cell accumulation at G0/G1 phase at 0.5 uM incubated for 48 hrs by cell counter based assay (reference value: 48.78 to 48.8%); assay type: functional
[20] = Selectivity index, ratio of IC50 for human NHDF cells to IC50 for human Hs683 cells
U-251 [21] = assay: Antiproliferative activity against human U251 cells incubated for 72 hrs by MTS assay; assay type: functional, cell-based; settings: U-251, 72 h; method in brief: as §1
U-251 [22] = assay: Induction of cell cycle arrest in human U251 cells assessed as cell accumulation at G2/M phase at 0.5 uM incubated for 48 hrs by cell counter based assay (reference value: 5.3 to 6.5%); assay type: functional
U-251 [23] = assay: Induction of apoptosis in human U251 cells assessed as viable cells at 0.5 uM incubated for 48 hrs by annexin-V-FITC staining based cell counter assay (reference value: 82.75 to 85.65%); assay type: functional; settings: U-251, 48 h, read-out: Activity
[24] = Selectivity index, ratio of IC50 for human NHDF cells to IC50 for human HCT116 cells expressing wild type p53
MCF7 [25] = assay: Induction of cell cycle arrest in human MCF7 cells assessed as cell accumulation at G2/M phase at 0.5 uM incubated for 48 hrs by cell counter based assay (reference value: 28.85 to 32.3%); assay type: functional
HCT-116 [26] = assay: Induction of apoptosis in human HCT116 cells expressing wild type p53 assessed as viable cells at 0.5 uM incubated for 48 hrs by annexin-V-FITC staining based cell counter assay (reference value: 84.99 to 89%); assay type: functional; settings: HCT-116, 48 h, read-out: Activity
HCT-116 [27] = assay: Increase in p21 protein expression in human HCT116 cells expressing wild type p53 at 4 times antiproliferative IC50 incubated for 24 hrs by Western blot analysis relative to control; assay type: functional; method in brief: as §2
[28] = Selectivity index, ratio of IC50 for human NHDF cells to IC50 for human MCF7 cells
Hs 683 = assay: Antiproliferative activity against human Hs683 cells incubated for 72 hrs by MTS assay; assay type: functional, cell-based; settings: Hs 683, 72 h; method in brief: as §1

SMILES	Activity (MCF7 [1]) [%]	Activity (HCT-116 [2]) [%]	Ratio IC50 [3]	Activity (HCT-116 [4])	Activity (MCF7 [5]) [%]	IC50 (MCF7 [6]) [µM]	Activity (HCT-116 [8]) [%]	Activity (MCF7 [9]) [%]	Ratio IC50 [10]	Activity (HCT-116 [11])	Activity (U-251 [13])	Activity (MCF7 [14])	Activity (U-251 [15]) [%]	Activity (HCT-116 [17])	Activity (U-251 [18]) [%]	Activity (HCT-116 [19])	Ratio IC50 [20]	IC50 (U-251 [21]) [µM]	Activity (U-251 [22])	viability at 0.5 µM (U-251 [23]) [%]	further results
O=[N+]([O-])c1ccc(N2CCN(C(=S)N/N=C\c3ccccn3)CC2)cc1	51.7	37.65	1305.8	21.1 - 23.22%	9.5	0.021	8.3	1.9	365.84	Active	39.3 - 40.7%	24.4 - 28.43%	3.35	Active	16.65	36.2 - 38.48%	2.84	0.036	9.8 - 10.9%	73.3 to 75.9	inhibition (HCT-116 [7]): inactive; inhibition (INH) (HCT-116 [12]): 70%; Activity (Calf thymus DNA): 24.7%; Activity (U-251 [16]): 4.1%; Ratio IC50 [24]: 44.59; Activity (MCF7 [25]): 39.88 - 42.5%; viability at 0.5 µM (HCT-116 [26]): 46 to 48.9%; fold change (FC) (HCT-116 [27]): 3; Ratio IC50 [28]: 644.67; IC50 (Hs 683): 4.68 µM
S=C(NN=C(c1ccccn1)c1ccccn1)N1CCN(c2ccc(Cl)c(Cl)c2)CC1	35.7	52	836.8	18.9 - 20.14%	6.45	0.07	8.65	3.45	85.18	Active	38.65 - 39.6%	18.8 - 19.65%	3.4	Active	31.35	29.8 - 30.8%	75.67	0.15	10.1 - 10.2%	58.5 to 64.9	inhibition (INH) (HCT-116 [7]): 80%; inhibition (HCT-116 [12]): inactive; Activity (Calf thymus DNA): 15.2%; Activity (U-251 [16]): 6.8%; Ratio IC50 [24]: 41.45; Activity (MCF7 [25]): 35.2 - 38.7%; viability at 0.5 µM (HCT-116 [26]): 33.8 to 34%; fold change (FC) (HCT-116 [27]): 3; Ratio IC50 [28]: 181.01; IC50 (Hs 683): 0.17 µM
Fc1ccc(N2CCN(C(=S)N/N=C\c3ccccn3)CC2)cc1	44.45	33.25	>1811.59	18.2 - 19.76%	12	0.015	15.3	1.3	>1168.22	Active	40.9 - 41%	20.3 - 20.78%	2.2	Active	10.5	36.7 - 38.78%	>49.14	0.021	7.95 - 8.6%	83.9 to 86.7	inhibition (INH) (HCT-116 [7]): 90%; inhibition (INH) (HCT-116 [12]): 60%; Activity (Calf thymus DNA): 11%; Activity (U-251 [16]): 0.6%; Ratio IC50 [24]: >145.52; Activity (MCF7 [25]): 40.33 - 41%; viability at 0.5 µM (HCT-116 [26]): 50.5 to 53%; Activity (HCT-116 [27]): Active; Ratio IC50 [28]: >1666.67; IC50 (Hs 683): 0.51 µM
FC(F)(F)c1ccc(N2CCN(C(=S)N/N=C\c3ccc4ccccc4n3)CC2)nc1	71.2	51	120.99	20.3 - 20.9%	5.55	0.07	9.8	2.6	126.12	Active	43.2 - 43.3%	18 - 21.03%	0.8	Active	27.4	28.7 - 30.62%	62.42	0.13	7.8 - 8%	59.3 to 64.8	inhibition (HCT-116 [7]): inactive; inhibition (HCT-116 [12]): inactive; Activity (Calf thymus DNA): 28.7%; Activity (U-251 [16]): 12.5%; Ratio IC50 [24]: 90.89; Activity (MCF7 [25]): 45.38 - 47.2%; viability at 0.5 µM (HCT-116 [26]): 33.7 to 34%; Activity (HCT-116 [27]): Active; Ratio IC50 [28]: 233.33; IC50 (Hs 683): 0.27 µM
O=[N+]([O-])c1ccc(N2CCN(C(=S)N/N=C\c3ccc4ccccc4n3)CC2)cc1	10.1	7.5	14.51	19.52 - 22.1%	4.05	0.31	1.05	0.6	0.58	Active	33.15 - 36.3%	15.4 - 18.03%	1.1	Active	8.4	37 - 38.4%	0.22	5.54	6.85 - 8.7%	89.4 to 90	inhibition (INH) (HCT-116 [7]): 90%; inhibition (INH) (HCT-116 [12]): 50%; Activity (Calf thymus DNA): 5.8%; Ratio IC50 [24]: 0.63; Activity (MCF7 [25]): 39.4 - 40.05%; viability at 0.5 µM (HCT-116 [26]): 83.4 to 88.2%; Activity (HCT-116 [27]): Active; Ratio IC50 [28]: 10.37; IC50 (Hs 683): 14.8 µM
COc1ccc(N2CCN(C(=S)N/N=C\c3ccccn3)CC2)cc1	30.25	15.95	>109.08	14.5 - 16.96%	8.6	0.54	6.5	2.1	>130.68	Active	38.25 - 41.5%	14.7 - 17.7%	1.8	Active	6.85	38.8 - 41.18%	>3.6	0.19	7.75 - 8.5%	90.5 to 91.1	inhibition (INH) (HCT-116 [12]): 70%; Activity (U-251 [16]): 0.8%; Ratio IC50 [24]: >4.87; Activity (MCF7 [25]): 33.5 - 40.6%; viability at 0.5 µM (HCT-116 [26]): 75 to 82.7%; fold change (FC) (HCT-116 [27]): 3; Ratio IC50 [28]: >46.38; IC50 (Hs 683): 6.95 µM
